In ChEMBL document CHEMBL1255526, “Fused tricyclic pyrrolizinones that exhibit pseudo-irreversible blockade of the NK1 receptor” (Bioorg Med Chem Lett, 2010):

What was measured:
Substance-P receptor [1] = target: T1, Substance-P receptor (Homo sapiens, UniProt P25103); experiment: Displacement of [125I]substance P from human NK1 receptor expressed in CHO cells; type: cell-based
Procedure, shortened: (§1)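 Radioligand binding: [125I]substance P displaced from human NK1 receptor expressed in CHO cells; IC50 determined. Also run with 50% serum added (human, dog, rhesus, rat or gerbil) to measure the serum shift.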

Substance-P receptor [2] = target: T1, Substance-P receptor; experiment: Displacement of [125I]substance P from human NK1 receptor expressed in CHO cells in presence of 50% human serum; type: cell-based; procedure, shortened: as §1
Substance-P receptor [3] = target: T1, Substance-P receptor; experiment: Antagonist activity at human recombinant NK1 receptor expressed in CHO cells assessed as remaining substance P level at 100 nM after 30 mins by [H3]-inositol phosphate release assay; type: functional, cell-based
Procedure, shortened: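 CHO cells with recombinant human NK1 receptor, 2.5 × 10⁴ per well, plated overnight, then prelabelled overnight at 37 °C with [3H]-myo-inositol (10–25 Ci/mmol) in inositol-free medium with 0.02% BSA. LiCl 10 mM in HEPES-buffered inositol-free DMEM, 15 min. Antagonist at 100 nM or DMSO for 30 min, then substance P for 30 min. Stopped with formic acid. [3H]-inositol phosphate captured on yttrium silicate SPA beads, 2 h. Reported as % substance P response remaining.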

[4] = Binding affinity to potassium channel IKr
[5] = Binding affinity to calcium channel
Procedure, shortened: (§2)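 Ion channel binding assay; IC50 values calculated for sodium channel and for calcium channel (Dlz site).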

Meriones unguiculatus [6] = experiment: Inhibition of GR-73632-induced foot tapping in Mongolian gerbil at 3 mg/kg after 24 hrs; type: functional
Procedure, shortened: (§3)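 Gerbils given antagonist at the dose and pretreatment time shown (1 mg/kg at 1 h, 3 mg/kg at 24 h); foot tapping then induced with the NK1 agonist GR73632. Read-out is % inhibition of tapping; ED50 or ID50 from dose–response.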

[7] = target: T2, Nuclear receptor subfamily 1 group I member 2 (Homo sapiens, UniProt O75469); experiment: Inhibition of human PXR induction
T2 sequence (O75469 whole entry): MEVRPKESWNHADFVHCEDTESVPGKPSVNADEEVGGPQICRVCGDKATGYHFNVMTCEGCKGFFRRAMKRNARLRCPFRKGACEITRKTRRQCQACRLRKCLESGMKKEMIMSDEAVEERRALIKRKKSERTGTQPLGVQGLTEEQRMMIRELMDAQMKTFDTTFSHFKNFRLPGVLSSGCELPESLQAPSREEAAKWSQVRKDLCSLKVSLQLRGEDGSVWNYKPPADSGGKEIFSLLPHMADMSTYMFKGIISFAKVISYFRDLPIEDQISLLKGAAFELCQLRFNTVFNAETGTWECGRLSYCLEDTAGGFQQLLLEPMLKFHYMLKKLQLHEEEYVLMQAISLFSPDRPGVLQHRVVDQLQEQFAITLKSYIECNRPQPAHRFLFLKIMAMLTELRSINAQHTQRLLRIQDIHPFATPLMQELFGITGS

[8] = target: T3, PXR (nuclear receptor subfamily 1 group I member 2) (Homo sapiens, UniProt O75469); experiment: Inhibition of human PXR induction at 10 uM
T3 sequence (O75469 whole entry): T2 sequence (O75469 whole entry)
Procedure, shortened: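 Human PXR induction measured at 10 µM compound, expressed as % of maximal induction.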

Meriones unguiculatus [9] = species: Meriones unguiculatus; experiment: Inhibition of GR-73632-induced foot tapping in Mongolian gerbil after 24 hrs; type: functional; details: read-out: ED50; procedure, shortened: as §3
Meriones unguiculatus [10] = experiment: Inhibition of GR-73632-induced foot tapping in Mongolian gerbil at 1 mg/kg after 1 hr; type: functional; procedure, shortened: as §3
[11] = Binding affinity to sodium channel; procedure, shortened: as §2

T1 sequence (P25103 whole entry): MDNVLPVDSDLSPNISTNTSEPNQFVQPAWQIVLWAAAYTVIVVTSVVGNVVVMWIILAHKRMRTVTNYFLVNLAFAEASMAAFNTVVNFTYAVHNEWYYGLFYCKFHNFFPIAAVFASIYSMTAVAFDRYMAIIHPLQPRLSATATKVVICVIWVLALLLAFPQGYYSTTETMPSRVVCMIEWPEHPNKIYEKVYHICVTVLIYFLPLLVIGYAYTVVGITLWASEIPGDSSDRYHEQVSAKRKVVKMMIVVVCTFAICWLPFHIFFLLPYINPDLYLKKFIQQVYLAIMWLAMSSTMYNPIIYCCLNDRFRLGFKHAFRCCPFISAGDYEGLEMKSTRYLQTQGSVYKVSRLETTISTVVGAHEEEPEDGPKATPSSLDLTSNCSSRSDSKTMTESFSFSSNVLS

IC50 (Substance-P receptor [1]) [nM]	IC50 (Substance-P receptor [2]) [nM]	Activity (Substance-P receptor [3]) [%]	IC50 [5] [nM]	IC50 [7] [nM]	Emax at 10 µM [8] [%]	IC50 [11] [nM]	SMILES	IC50 [4] [nM]	inhibition in vivo at 3 mg/kg (Meriones unguiculatus [6]) [%]	ED50 (Meriones unguiculatus [9]) [mg/kg]	inhibition in vivo at 1 mg/kg (Meriones unguiculatus [10]) [%]
1.5	47	93					C[C@@H](O[C@H]1CN2C(=O)[C@@H]3C[C@H](N)C[C@@H]3[C@H]2[C@@H]1c1ccc(F)cc1)c1cc(C(F)(F)F)cc(C(F)(F)F)c1				
1.2	13	94					C[C@@H](O[C@H]1CN2C(=O)[C@@H]3C[C@H](NCc4ccccc4)C[C@@H]3[C@H]2[C@@H]1c1ccc(F)cc1)c1cc(C(F)(F)F)cc(C(F)(F)F)c1				
0.17	1.9		8810				C[C@@H](O[C@H]1CN2C(=O)C3CN(C4=CC(=O)CC4)CC3[C@H]2[C@@H]1c1ccc(F)cc1)c1cc(C(F)(F)F)cc(C(F)(F)F)c1 (single isomer, unassigned) [FIRST ELUDED ISOMER]	1430	32		
0.17	1.8	2	140	> 25000	0		C[C@@H](O[C@H]1CN2C(=O)[C@H]3C[C@@H](NCc4ccccc4)C[C@H]3[C@H]2[C@@H]1c1ccc(F)cc1)c1cc(C(F)(F)F)cc(C(F)(F)F)c1	280	100	0.47	
0.09	1		4810				C[C@@H](O[C@H]1CN2C(=O)C3CN(C4=CC(=O)CC4)CC3[C@H]2[C@@H]1c1ccc(F)cc1)c1cc(C(F)(F)F)cc(C(F)(F)F)c1 (stereo in doubt; 18b) [FIRST ELUDED ISOMER]	730			92
0.066	1.2	24					C[C@@H](O[C@H]1CN2C(=O)[C@H]3C[C@](C)(O)C[C@H]3[C@H]2[C@@H]1c1ccc(F)cc1)c1cc(C(F)(F)F)cc(C(F)(F)F)c1				
		88	1580	4800	50	1750	C[C@@H](O[C@H]1CN2C(=O)CC[C@H]2[C@@H]1c1ccc(F)cc1)c1cc(C(F)(F)F)cc(C(F)(F)F)c1	5700	100	0.2	
		75	1880	> 25000	1	7720	C[C@@H](O[C@H]1CN2C(=O)CC(N)[C@H]2[C@@H]1c1ccc(F)cc1)c1cc(C(F)(F)F)cc(C(F)(F)F)c1 (stereo partly specified)	9500	100	0.92	
0.16	1.7	4	8420	3300	51		CC[C@]1(O)C[C@H]2[C@H]3[C@H](c4ccc(F)cc4)[C@@H](O[C@H](C)c4cc(C(F)(F)F)cc(C(F)(F)F)c4)CN3C(=O)[C@H]2C1	1770	100	0.06	
0.21	2.3	31					CC[C@@]1(O)C[C@H]2[C@H]3[C@H](c4ccc(F)cc4)[C@@H](O[C@H](C)c4cc(C(F)(F)F)cc(C(F)(F)F)c4)CN3C(=O)[C@H]2C1				
0.14	1.3	4	210	> 25000	0	210	C[C@@H](O[C@H]1CN2C(=O)[C@H]3C[C@H](NCc4ccccc4)C[C@H]3[C@H]2[C@@H]1c1ccc(F)cc1)c1cc(C(F)(F)F)cc(C(F)(F)F)c1	300	94		
0.66	13	61					CC(O[C@H]1CN2C(=O)[C@@H]3CC(N)C[C@@H]3[C@H]2[C@@H]1c1ccc(F)cc1)c1cc(C(F)(F)F)cc(C(F)(F)F)c1 (single isomer, unassigned)				
1.5	15						C[C@@H](O[C@H]1CN2C(=O)C3CNCC3[C@H]2[C@@H]1c1ccc(F)cc1)c1cc(C(F)(F)F)cc(C(F)(F)F)c1 (single isomer, unassigned) [FIRST ELUDED ISOMER]				
		46					C[C@@H](O[C@H]1CN2C(=O)C3CNCC3[C@H]2[C@@H]1c1ccc(F)cc1)c1cc(C(F)(F)F)cc(C(F)(F)F)c1 (single isomer, unassigned)				
0.08	1.7	35					C[C@@H](O[C@H]1CN2C(=O)[C@H]3C[C@H](O)C[C@H]3[C@H]2[C@@H]1c1ccc(F)cc1)c1cc(C(F)(F)F)cc(C(F)(F)F)c1				
		7					C[C@@H](O[C@H]1CN2C(=O)C3CN(C4=CC(=O)CC4)CC3[C@H]2[C@@H]1c1ccc(F)cc1)c1cc(C(F)(F)F)cc(C(F)(F)F)c1 (stereo in doubt; 18b)				
0.14	2.3	58					C[C@@H](O[C@H]1CN2C(=O)[C@@H]3C[C@@H](NCc4ccccc4)C[C@@H]3[C@H]2[C@@H]1c1ccc(F)cc1)c1cc(C(F)(F)F)cc(C(F)(F)F)c1		6		81
0.31	3.2		310				C[C@@H](O[C@H]1CN2C(=O)C3CNCC3[C@H]2[C@@H]1c1ccc(F)cc1)c1cc(C(F)(F)F)cc(C(F)(F)F)c1 (stereo in doubt; 6b) [FIRST ELUDED ISOMER]	2710	12		
		11					C[C@@H](O[C@H]1CN2C(=O)C3CN(C4=CC(=O)CC4)CC3[C@H]2[C@@H]1c1ccc(F)cc1)c1cc(C(F)(F)F)cc(C(F)(F)F)c1 (single isomer, unassigned)				
0.06	0.77	3		4500	65		C[C@@H](O[C@H]1CN2C(=O)[C@H]3C[C@@H](O)C[C@H]3[C@H]2[C@@H]1c1ccc(F)cc1)c1cc(C(F)(F)F)cc(C(F)(F)F)c1		100		100
		60					C[C@@H](O[C@H]1CN2C(=O)C3CNCC3[C@H]2[C@@H]1c1ccc(F)cc1)c1cc(C(F)(F)F)cc(C(F)(F)F)c1 (stereo in doubt; 6b)				
		59	210	> 25000	7	240	C[C@@H](O[C@H]1CN2C(=O)C(N)C[C@H]2[C@@H]1c1ccc(F)cc1)c1cc(C(F)(F)F)cc(C(F)(F)F)c1 (stereo partly specified)	6500	100	0.61	
0.11	1	10	590	> 25000	0	520	C[C@@H](O[C@H]1CN2C(=O)[C@H]3C[C@H](N)C[C@H]3[C@H]2[C@@H]1c1ccc(F)cc1)c1cc(C(F)(F)F)cc(C(F)(F)F)c1	1730	100	1.33	
0.09	1	6	1230	> 25000	0	710	C[C@@H](O[C@H]1CN2C(=O)[C@H]3C[C@@H](N)C[C@H]3[C@H]2[C@@H]1c1ccc(F)cc1)c1cc(C(F)(F)F)cc(C(F)(F)F)c1	990	91		
